In the library only some 2% were active in any assay of this set; here they are far more common.
Xi reactivation – reactivates the inactive X chromosome in mouse fibroblasts; XiGFP mouse fibroblasts, % GFP-positive cells imaging, 3 d; cells co-treated with 5-aza-dC sensitizer; scaled so ellipticine positive control = 100%; activation, % at 7.58 µM; 360,000 tested, 0.055% active; AID 743238;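 active = mean normalized replicate activation at least 10% and every replicate at or above 10%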;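 also: 0% = median of on-plate neutral control wells and 100% = ellipticine 6 µM median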
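System: XiGFP fibroblasts, SV40-immortalized. Medium: DMEM plus 5-aza-dC sensitizer. Doses: single point. Timing: 3 d treatment, 15 min room-temperature fixation. Control set: ellipticine 6 µM.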
SR-BI DiI inh – blocks mouse SR-BI lipid uptake from DiI-HDL; Q61009; ldlA[mSR-BI] CHO cells, DiI-HDL uptake fluorescence, 3 h; inhibition, % at 12.5 µM; 320,000 tested, 0.96% active; AID 488896;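 active = mean replicate inhibition of at least 70% and a set share of replicates each scoring 70 or more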;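 also: 0% = median of neutral control wells and 100% = median of positive control wells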
NSD2 inh – inhibitors of human histone methyltransferase NSD2 | O96028 | NSD2 peptide methylation, AlphaScreen, 120 min | inhibition, % at 12.5 µM | 310,000 tested, 0.54% active; in the data active = inhibition above about 50%
HGIII-sPLA2 inh – Blocks human group III sPLA2 activity; QFRET BODIPY PC-A2 liposome hydrolysis, fluorescence; Q9NZ20; inhibition, % at 12.2 µM; 370,000 tested, 0.56% active;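 active = inhibition above mean plus 3 SD of compounds lying within the high and low control bounds, cut at about 19% in these data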;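 also: 0% = median of test compound wells and 100% = no enzyme DMSO wells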
Target sequence (Q9NZ20 whole entry, looked up): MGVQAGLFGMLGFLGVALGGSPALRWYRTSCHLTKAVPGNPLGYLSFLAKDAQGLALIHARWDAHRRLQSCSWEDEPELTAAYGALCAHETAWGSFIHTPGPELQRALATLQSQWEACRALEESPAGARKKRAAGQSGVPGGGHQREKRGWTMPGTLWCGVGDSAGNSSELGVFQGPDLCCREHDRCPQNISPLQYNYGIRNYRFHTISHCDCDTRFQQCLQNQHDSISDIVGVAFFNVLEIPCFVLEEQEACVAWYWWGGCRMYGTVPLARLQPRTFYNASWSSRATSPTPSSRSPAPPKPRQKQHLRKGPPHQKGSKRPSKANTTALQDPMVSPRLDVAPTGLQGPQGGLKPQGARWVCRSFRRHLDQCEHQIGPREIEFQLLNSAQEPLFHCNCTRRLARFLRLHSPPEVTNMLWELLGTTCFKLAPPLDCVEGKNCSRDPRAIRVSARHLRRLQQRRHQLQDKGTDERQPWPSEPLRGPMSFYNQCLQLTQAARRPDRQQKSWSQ
SR-BI uptake up – SR-BI HDL lipid transfer activation | 320,000 tested, 0.096% active | CHO ldlA[mSR-BI] cells, DiI-HDL uptake fluorescence, 3 h; 100 = double the neutral-control signal | activation, % at 12.5 µM | AID 504775;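 active = mean replicate activation of at least 60% and every replicate at or above 60%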;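 also: 0% = median plate neutral-control signal and 100% = twice that signal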
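Test system: SR-BI-overexpressing, LDLR-lacking CHO cells; Medium: Ham's F12 with 0.5% BSA, HEPES 25 mM, pH 7.4; Schedule: 3 h, 37 °C; Technique: bottom-read fluorescence, 550/595 nm.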
ARNT TACC3 PPI – ARNT/TACC3 interaction disruption; Q9Y6A5; AlphaScreen His-ARNT PAS-B/GST-TACC3 binding, luminescence; TACC3 fragment carries E629A point mutation; 390,000 tested, 0.66% active; inhibition, % at 9.99 µM;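 active = mean inhibition of replicates at least 50% and at least half of replicates each reaching 50%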;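 also: 0% = complete ARNT plus TACC3 wells and 100% = ARNT alone without TACC3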
The depositor's hits bear a star; x = no result shown.

SMILES	Xi reactivation	SR-BI DiI inh	NSD2 inh	HGIII-sPLA2 inh	SR-BI uptake up	ARNT TACC3 PPI
COc1ccccc1N1CCN(C(=O)c2cccc(S(=O)(=O)N3c4ccccc4CC3C)c2)CC1 (centres undefined)	0	67	-2	-6	-67	34
COc1ccc(-c2cc(C(=O)Nc3c(C)n(C)n(-c4ccccc4)c3=O)c3ccccc3n2)cc1OC	0	92*	-10	-1	-92	-8
COc1ccc(/C=N/Nc2nc(C)cc(-c3ccccc3)n2)c(OC)c1	0	74*	4	-4	-74	-1
CC(NC(=O)/C(C#N)=C/c1ccc([N+](=O)[O-])o1)c1ccccc1 (centres undefined)	43*	7	1	-10	-7	1
COc1cc(OC)c(NC(=S)Nc2cc(Cl)cc(Cl)c2)cc1Cl	0	66	-2	4	-66	-6
COc1ccc([N+](=O)[O-])cc1NC(=O)c1ccc(-n2nc(C)cc2C)cc1	0	90*	-1	-9	-90	-17
COc1ccc(/C(C)=N/NC(=O)c2ccncc2)cc1	0	-13	-2	0	13	47*
COc1cc([N+](=O)[O-])cc(/C=N/NC(=O)c2cc(-c3ccccc3)nc3ccccc23)c1O	0	117*	-1	-3	-117	29
COc1ccc(-c2cc(-c3ccc(OC)cc3)c(C#N)c(SC)n2)cc1	x	80*	2	5	-80	x
C[C@@H]1CN([C@@H](C)CO)C(=O)c2cc(NC(=O)C3CC3)ccc2O[C@@H]1CN(C)S(=O)(=O)c1ccc(Cl)cc1	0	x	x	x	x	-3
COc1ccc(C2(C)NC(=O)N(CC3CCCCC3)C2=O)cc1 (centres undefined)	0	x	4	-3	x	-4
Cc1cccc(C)c1NC(=O)C1(C)CCC(=O)N1CCCn1ccnc1 (centres undefined)	1	x	x	9	x	x
Nc1ccc(Oc2ccc3nc(-c4ccccc4)c(-c4ccc([N+](=O)[O-])cc4)nc3c2)cc1	x	76*	1	6	-76	-5
CCOC(=O)c1c(NC(=O)/C=C/C(=O)O)sc(C)c1-c1ccc(C(C)(C)C)cc1	0	-19	69*	-29	19	0
COc1ccc2nc(NC(=O)c3cccs3)sc2c1	0	x	-4	-14	x	x
CN1CCN(S(=O)(=O)c2cccc(S(=O)(=O)c3cccc(S(=O)(=O)N4CCN(C)CC4)c3)c2)CC1	x	-9	-5	-4	9	-3
O=C1C(=NO)CCc2ccccc21	0	6	77*	-7	-6	33
Cc1ccc(Nc2ccc(N)cc2S(=O)(=O)O)cc1	0	-24	15	11	24	2
CCOC1=C2CN(S(=O)(=O)c3ccc(Cl)cc3)[C@H](c3ccccc3)C[C@@H]2N(S(=O)(=O)c2ccc(C)cc2)[C@H](c2ccccc2)C1	0	x	x	-1	x	x
CCN(CC)CC(=O)Nc1ccc2c(c1)Nc1ccccc1CC2	x	82*	9	1	-82	22
CN1C(=O)N(C)C2(c3ccccc3)NC(=O)NC12c1ccccc1 (centres undefined)	x	-12	1	1	12	21
Cc1cccc(C(=O)Oc2ccccc2/C=N/NC(=O)c2ccc(NC(=O)C(C)(C)C)cc2)c1	0	87*	-5	-20	-87	-1
COc1ccccc1CNC(=O)CSc1ccc(C(=O)Nc2ccccc2OC)cc1[N+](=O)[O-]	0	47	-4	-2	-47	-22
COC(=O)COc1ccc(C(c2c(C)[nH][nH]c2=O)c2c(C)[nH][nH]c2=O)cc1	0	x	21	-4	x	-7
CCC(=O)N1CC2(CN(C(=O)Cc3ccccc3)C2)c2c(n(C)c3cc(OC)ccc23)[C@@H]1CO	0	x	x	x	x	x
SMILES	Xi reactivation	SR-BI DiI inh	NSD2 inh	HGIII-sPLA2 inh	SR-BI uptake up	ARNT TACC3 PPI
Cc1cc(NC2=CC(=O)C(=O)c3ccccc32)no1	0	1	-1	-1	-1	37*
C=CCn1cc(C(=O)OCC)c(=O)c2ccc(F)cc21	0	-6	x	11	6	-7
CC(=NNc1nc2ccccc2o1)c1cc2ccccc2cn1	73*	33	42	-14	-33	5
CC1(C(=O)OCC(=O)NC(=O)NCc2ccccc2)CC1(Cl)Cl (centres undefined)	0	-62	0	-8	62*	-6
Cc1ccc2c(CC(=O)NNC(=O)c3ccccc3O)coc2c1	0	106*	3	1	-106	0
Cc1cc(=O)[nH]c(N/N=C/c2c(O)n(-c3ccccc3)c(=O)c3ccccc23)n1	0	-2	4	-4	2	72*
O=C(C[C@H]1CC[C@H]2[C@@H](COC[C@@H](O)CN2Cc2cc(F)ccc2F)O1)N[C@H]1CCN(Cc2ccccc2)C1	0	x	x	x	x	-3
CCOC(=O)c1ccc(NC(=S)NCCCn2ccnc2)cc1	0	-10	32	-12	10	35*
O=C(/C=C/c1cccs1)c1cc(F)ccc1OC(=O)N1CCOCC1	x	4	-5	0	-4	x
O=C(N/N=C/c1cccc(O)c1)c1ccc2c(c1)OCCO2	0	11	3	-4	-11	1
Cc1ccc(-n2nc(CN3CCOCC3)c(-c3ccccc3)c2N)cc1Cl	0	9	3	-3	-9	-2
COc1cc(C)ccc1S(=O)(=O)N1CCN(C23CC4CC(CC(C4)C2)C3)CC1	x	77*	2	-15	-77	11
COCCNC(=S)N(CCO)Cc1cc2cc3c(cc2[nH]c1=O)OCCO3	0	-13	0	0	13	49*
O=C(Nc1ccc2nc3ccccc3nc2c1)c1ccc(Br)cc1	2	x	1	-13	x	-1
CN(C)CCCNC(=O)/C=C/c1ccc2c(c1)OCO2	0	-70	5	1	70*	x
CCOC(=O)N1CCN(C(=O)C[C@@H]2C(=O)N3CCCC4=C3[C@@]2(C(=O)OC)CCCC4)CC1	x	x	x	0	x	x
Fc1ccc(-c2cc3nc(-c4ccccc4)cc(N4CCOCC4)n3n2)cc1	x	73*	-3	-2	-73	1
Cc1oc(-c2ccc(F)cc2)nc1CN(Cc1ccccn1)CC1CCCO1 (centres undefined)	0	-3	12	-5	3	50*
O=C(CSc1nc(-c2ccc(Cl)cc2)cs1)Nc1cccc([N+](=O)[O-])c1	0	-5	-2	-17	5	-2
CCCN1[C@H](C(=O)NCC)[C@@H](CO)[C@@H]2Cn3c(ccc(/C=C/c4ccccc4)c3=O)[C@@H]21	0	x	x	x	x	-7
COc1ccc(C)cc1N(C(=O)COc1ccccc1)c1nc2ccccc2s1	0	18	-1	10	-18	23

Assay outcomes deposited in PubChem by several laboratories.
